ChEMBL document CHEMBL4152223 (Eur J Med Chem, 2018)
Converted amounts (≈) assume the structure as drawn.

Key:
HepG2 = assay: Cytotoxicity against human HepG2 cells assessed as reduction in cell viability by MTS assay; assay type: cell-based
Outline: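 HepG2 human hepatocellular carcinoma cells (passage 2-4) were cultured in Eagle's MEM with 10% FBS, 1% L-glutamine and non-essential amino acids. Compounds were dissolved in DMSO and tested in triplicate at eight concentrations. Viability was read by colorimetric MTS tetrazolium reduction. Controls were 100% viability and 0% viability (10% DMSO). IC50 is the concentration reducing viability to 50% of control.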

Mycobacterium kansasii [1] = assay: Antimycobacterial activity against Mycobacterium kansasii 6509/96 after 14 days; assay type: functional; conditions: 6509/96, 336 h
Mycobacterium avium [2] = assay: Antimycobacterial activity against INH/RIF/OFX resistant Mycobacterium avium 330/88 after 14 days; assay type: functional; conditions: 330/88, 336 h
Mycobacterium avium [3] = assay: Antimycobacterial activity against INH/RIF/OFX resistant Mycobacterium avium 330/88 after 21 days; assay type: functional; conditions: 330/88, 504 h
Mycobacterium kansasii [4] = assay: Antimycobacterial activity against Mycobacterium kansasii 6509/96 after 7 days; assay type: functional; conditions: 6509/96, 168 h
Mycobacterium kansasii [5] = assay: Antimycobacterial activity against Mycobacterium kansasii 6509/96 after 21 days; assay type: functional; conditions: 6509/96, 504 h
Mycobacterium kansasii [6] = assay: Antimycobacterial activity against Mycobacterium kansasii 235/80 after 7 days; assay type: functional; conditions: 235/80, 168 h
[7] = test system: Mycobacterium tuberculosis; assay: Antimycobacterial activity against Mycobacterium tuberculosis H37Rv after 14 days; assay type: functional; conditions: 336 h
Mycobacterium kansasii [8] = assay: Antimycobacterial activity against Mycobacterium kansasii 235/80 after 14 days; assay type: functional; conditions: 235/80, 336 h
Mycobacterium kansasii [9] = assay: Antimycobacterial activity against Mycobacterium kansasii 235/80 after 21 days; assay type: functional; conditions: 235/80, 504 h
[10] = test system: Mycobacterium tuberculosis; assay: Antimycobacterial activity against Mycobacterium tuberculosis H37Rv after 21 days; assay type: functional; conditions: 504 h
[11] = Selectivity index, ratio of IC50 for human HepG2 cells to MIC for Mycobacterium tuberculosis H37Rv after 14 days; assay type: toxicity; conditions: read-out: Selectivity Index
Outline: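 SI is calculated as HepG2 IC50 divided by MIC. HepG2 cells (passage 2-4) were grown in EMEM with 10% FBS, L-glutamine and non-essential amino acids. Compounds in DMSO were tested in triplicate at eight concentrations, and viability was read by MTS tetrazolium reduction. IC50 is the concentration reducing viability to 50% of control. 10% DMSO served as the 0% viability control.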

Row | SMILES | IC50 (HepG2) [µM] | MIC (Mycobacterium kansasii [1]) [µM] | MIC (Mycobacterium avium [2]) [µM] | MIC (Mycobacterium avium [3]) [µM] | MIC (Mycobacterium kansasii [4]) [µM] | MIC (Mycobacterium kansasii [5]) [µM] | MIC (Mycobacterium kansasii [6]) [µM] | MIC [7] [µM] | MIC (Mycobacterium kansasii [8]) [µM] | MIC (Mycobacterium kansasii [9]) [µM] | MIC [10] [µM] | selectivity ratio at 336 h [11]
1 | CCCCCCCCCCCCCCNC(=O)NNC(=O)c1ccncc1 | > 50 | 62.5 (≈ 23.5 µg/mL) | 125 (≈ 47.1 µg/mL) | 125 (≈ 47.1 µg/mL) | 32 (≈ 12 µg/mL) | 62.5 (≈ 23.5 µg/mL) | 32 (≈ 12 µg/mL) | 32 (≈ 12 µg/mL) | 62.5 (≈ 23.5 µg/mL) | 62.5 (≈ 23.5 µg/mL) | 62.5 (≈ 23.5 µg/mL) | –
2 | CCCCCCCCCCCCCCNc1nnc(-c2ccncc2)o1 | – | 250 (≈ 89.6 µg/mL) | 250 (≈ 89.6 µg/mL) | 250 (≈ 89.6 µg/mL) | 250 (≈ 89.6 µg/mL) | 250 (≈ 89.6 µg/mL) | 250 (≈ 89.6 µg/mL) | 250 (≈ 89.6 µg/mL) | 250 (≈ 89.6 µg/mL) | 250 (≈ 89.6 µg/mL) | 250 (≈ 89.6 µg/mL) | –
3 | CCCCCCCCCCCCNC(=O)NNC(=O)c1ccncc1 | > 50 | 62.5 (≈ 21.8 µg/mL) | 32 (≈ 11.2 µg/mL) | 62.5 (≈ 21.8 µg/mL) | 62.5 (≈ 21.8 µg/mL) | 62.5 (≈ 21.8 µg/mL) | 32 (≈ 11.2 µg/mL) | 32 (≈ 11.2 µg/mL) | 62.5 (≈ 21.8 µg/mL) | 125 (≈ 43.6 µg/mL) | 32 (≈ 11.2 µg/mL) | –
4 | CCCCCCCCCCCCCCCCNc1nnc(-c2ccncc2)o1 | – | 500 (≈ 193 µg/mL) | 250 (≈ 96.6 µg/mL) | 250 (≈ 96.6 µg/mL) | 250 (≈ 96.6 µg/mL) | 500 (≈ 193 µg/mL) | 250 (≈ 96.6 µg/mL) | 250 (≈ 96.6 µg/mL) | 500 (≈ 193 µg/mL) | 500 (≈ 193 µg/mL) | 250 (≈ 96.6 µg/mL) | –
5 | CCCNc1nnc(-c2ccncc2)o1 | – | 1000 (≈ 204 µg/mL) | > 1000 | > 1000 | 1000 (≈ 204 µg/mL) | 1000 (≈ 204 µg/mL) | 500 (≈ 102 µg/mL) | 500 (≈ 102 µg/mL) | 1000 (≈ 204 µg/mL) | 1000 (≈ 204 µg/mL) | 500 (≈ 102 µg/mL) | –
6 | CCCCNC(=O)NNC(=O)c1ccncc1 | > 3000 | 250 (≈ 59.1 µg/mL) | > 1000 | > 1000 | 250 (≈ 59.1 µg/mL) | 500 (≈ 118 µg/mL) | 500 (≈ 118 µg/mL) | 8 (≈ 1.89 µg/mL) | 1000 (≈ 236 µg/mL) | 1000 (≈ 236 µg/mL) | 8 (≈ 1.89 µg/mL) | > 375
7 | CCCCCCCCCCCCCCCCNC(=O)NNC(=O)c1ccncc1 | > 50 | 62.5 (≈ 25.3 µg/mL) | 125 (≈ 50.6 µg/mL) | 125 (≈ 50.6 µg/mL) | 32 (≈ 12.9 µg/mL) | 62.5 (≈ 25.3 µg/mL) | 32 (≈ 12.9 µg/mL) | 32 (≈ 12.9 µg/mL) | 62.5 (≈ 25.3 µg/mL) | 62.5 (≈ 25.3 µg/mL) | 62.5 (≈ 25.3 µg/mL) | –
8 | CCCCCCCCCNc1nnc(-c2ccncc2)o1 | > 50 | 250 (≈ 72.1 µg/mL) | 125 (≈ 36 µg/mL) | 125 (≈ 36 µg/mL) | 125 (≈ 36 µg/mL) | 250 (≈ 72.1 µg/mL) | 125 (≈ 36 µg/mL) | 62.5 (≈ 18 µg/mL) | 250 (≈ 72.1 µg/mL) | 250 (≈ 72.1 µg/mL) | 62.5 (≈ 18 µg/mL) | –
9 | CCCCCCCCCCCNC(=O)NNC(=O)c1ccncc1 | > 50 | 125 (≈ 41.8 µg/mL) | 125 (≈ 41.8 µg/mL) | 125 (≈ 41.8 µg/mL) | 62.5 (≈ 20.9 µg/mL) | 125 (≈ 41.8 µg/mL) | 16 (≈ 5.35 µg/mL) | 32 (≈ 10.7 µg/mL) | 32 (≈ 10.7 µg/mL) | 62.5 (≈ 20.9 µg/mL) | 62.5 (≈ 20.9 µg/mL) | –
10 | CCCCCNc1nnc(-c2ccncc2)o1 | – | 1000 (≈ 232 µg/mL) | > 1000 | > 1000 | 500 (≈ 116 µg/mL) | 1000 (≈ 232 µg/mL) | 500 (≈ 116 µg/mL) | 62.5 (≈ 14.5 µg/mL) | 1000 (≈ 232 µg/mL) | 1000 (≈ 232 µg/mL) | 62.5 (≈ 14.5 µg/mL) | –
11 | CCCCCCCCCCCCCNC(=O)NNC(=O)c1ccncc1 | > 100 | 62.5 (≈ 22.7 µg/mL) | 125 (≈ 45.3 µg/mL) | 125 (≈ 45.3 µg/mL) | 32 (≈ 11.6 µg/mL) | 62.5 (≈ 22.7 µg/mL) | 16 (≈ 5.8 µg/mL) | 32 (≈ 11.6 µg/mL) | 32 (≈ 11.6 µg/mL) | 62.5 (≈ 22.7 µg/mL) | 62.5 (≈ 22.7 µg/mL) | –
12 | CCCCCCCNC(=O)NNC(=O)c1ccncc1 | > 500 | 250 (≈ 69.6 µg/mL) | 250 (≈ 69.6 µg/mL) | 250 (≈ 69.6 µg/mL) | 125 (≈ 34.8 µg/mL) | 250 (≈ 69.6 µg/mL) | 62.5 (≈ 17.4 µg/mL) | 32 (≈ 8.91 µg/mL) | 125 (≈ 34.8 µg/mL) | 125 (≈ 34.8 µg/mL) | 62.5 (≈ 17.4 µg/mL) | –
13 | CCCCCCCCNc1nnc(-c2ccncc2)o1 | – | 125 (≈ 34.3 µg/mL) | 62.5 (≈ 17.1 µg/mL) | 125 (≈ 34.3 µg/mL) | 62.5 (≈ 17.1 µg/mL) | 125 (≈ 34.3 µg/mL) | 62.5 (≈ 17.1 µg/mL) | 62.5 (≈ 17.1 µg/mL) | 125 (≈ 34.3 µg/mL) | 125 (≈ 34.3 µg/mL) | 62.5 (≈ 17.1 µg/mL) | –
14 | CCCCCCCCNC(=O)NNC(=O)c1ccncc1 | > 500 | 125 (≈ 36.5 µg/mL) | 250 (≈ 73.1 µg/mL) | 250 (≈ 73.1 µg/mL) | 62.5 (≈ 18.3 µg/mL) | 250 (≈ 73.1 µg/mL) | 32 (≈ 9.36 µg/mL) | 62.5 (≈ 18.3 µg/mL) | 62.5 (≈ 18.3 µg/mL) | 125 (≈ 36.5 µg/mL) | 125 (≈ 36.5 µg/mL) | –
